Results: article PMC4691888 (Genes & Development, 2015)
Changes are numbered by the printed parent chain. Values belong to the molecule of their own block, whether it stands above or below them. No end group written: not given here. Me2 = α-N-dimethylated N-terminal residue

Columns and labels:
[1] = target: T1, human NRMT1 (Homo sapiens, UniProt Q9BV86); test: MALDI-TOF MS-based methylation assay of native and mutant CENP-A; assay type: biochemical; conditions: 5 h incubation, CENP-A (1-9) peptides
T1 sequence (Q9BV86 1-223): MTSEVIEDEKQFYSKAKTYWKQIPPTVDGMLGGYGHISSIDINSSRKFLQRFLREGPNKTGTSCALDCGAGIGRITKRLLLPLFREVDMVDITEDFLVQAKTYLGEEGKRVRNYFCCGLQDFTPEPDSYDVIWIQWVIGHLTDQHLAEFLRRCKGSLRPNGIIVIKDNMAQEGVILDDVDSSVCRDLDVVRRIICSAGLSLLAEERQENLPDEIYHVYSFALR
Method in brief: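 Recombinant His-tagged human NRMT1, expressed in E. coli and purified, incubated 5 h with native or mutant CENP-A peptides. Methylated products detected by MALDI-TOF mass spectrometry. Abundance of each methylation state scored semi-quantitatively (full or half abundance levels); products not detected are recorded as ND.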

[2] = target: T1, human NRMT1; test: Thermofluor shift assay; assay type: binding; conditions: CENP-A (1-9) peptides, 360 μM; 1 mg/mL NRMT1, 180 μM SAH, pH 8.0
[3] = target: T1, human NRMT1; test: Histone peptide methylation profiling by NRMT1; assay type: biochemical; conditions: nine-residue N-terminal histone peptides; MALDI-TOF MS
Method in brief: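 Wild-type human NRMT1, produced recombinantly in E. coli and purified as a His-tagged protein, incubated with native or mutant peptide substrates for 5 h. Methylated products detected by MALDI-TOF MS and scored semi-quantitatively by relative abundance of each methylation state (full or half abundance), with not-detected products recorded as ND.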

[4] = target: T1, human NRMT1; conditions: ref Okada et al. 2007; Tooley et al. 2010; Bailey et al. 2013; cited from earlier work
[5] = target: human NRMT1 (human) (UniProt Q9BV86); test: thermofluor shift assay
[6] = target: T2, human NRMT1 (human, UniProt Q9BV86 1-223); test: thermofluor shift assay
T2 sequence (looked up): T1 sequence (Q9BV86 1-223)

[7] = target: T2, human NRMT1; test: ITC
[8] = target: T3, human NRMT1 D180N (human, UniProt Q9BV86 1-223, D180N); test: cell-based or functional assay
T3 sequence: T1 sequence (Q9BV86 1-223) with D180N

- methylation by NRMT1, in words [3]: dimethylation
Molecule: PPKTSGKAA [DmH2B (fruit fly)]

- Tm of the NRMT1–CENP-A complex [5]: 49 °C
Molecule: α-N-monomethylated CENP-A peptide

- Tm of the NRMT1–CENP-A complex [5]: 50 °C
Molecule: α-N-trimethylated CENP-A peptide

- Kd [7]: 390 nM
- dH [7]: -11.8 kcal/mol
Molecule: Me2-GPRRRSRKP [α-N-dimethylated CENP-A (1–9) peptide]
- Tm of the NRMT1–CENP-A complex [6]: 52.5 °C

- in vitro methylation assay of CENP-A, drop of activity against wild-type enzyme [8]: ~4 fold
Molecule: GPRRRSRKP [CENP-A (1–9) peptide, unmodified]

Second part, the molecule before the results:

Molecule: (G1A)PRRRSRKP
- methylation capacity / state preference, in words [1]: full state
- Tm increase (stabilization) compared with NRMT1-SAH binary complex [2]: 1.5 °C

Molecule: (G1P)PRRRSRKP
- methylation capacity / state preference, in words [1]: full state
- Tm increase (stabilization) compared with NRMT1-SAH binary complex [2]: 5.5 °C

Molecule: (G1S)PRRRSRKP
- methylation capacity / state preference, in words [1]: α-N-monomethylation being the major product form
- Tm increase (stabilization) compared with NRMT1-SAH binary complex [2]: 3 °C

Molecule: myosin light chain 3: reported NRMT1 substrate protein
- reported NRMT1 substrate, in words [4]: reported NRMT1 substrates

B1: myosin light chain 2: reported NRMT1 substrate protein (protein, UniProt P10916 2-166, looked up)
Myosin regulatory light chain …: APKKAKKRAGGANSNVFSMFEQTQIQEFKEAFTIMDQNRDGFIDKNDLRDTFAALGRVNVKNEEIDEMIKEAPGPINFTVFLTMFGEKLKGADPEETILNAFKVFDPEGKGVLKADYVREMLTTQAERFSKEEVDQMFAAFPPDVTGNLDYKNLVHIITHGEEKD
- reported NRMT1 substrate, in words [4]: reported NRMT1 substrates

B2: retinoblastoma protein: reported NRMT1 substrate protein (protein, UniProt P06400 2-928, looked up)
Retinoblastoma-associated …: PPKTPRKTAATAAAAAAEPPAPPPPPPPEEDPEQDSGPEDLPLVRLEFEETEEPDFTALCQKLKIPDHVRERAWLTWEKVSSVDGVLGGYIQKKKELWGICIFIAAVDLDEMSFTFTELQKNIEISVHKFFNLLKEIDTSTKVDNAMSRLLKKYDVLFALFSKLERTCELIYLTQPSSSISTEINSALVLKVSWITFLLAKGEVLQMEDDLVISFQLMLCVLDYFIKLSPPMLLKEPYKTAVIPINGSPRTPRRGQNRSARIAKQLENDTRIIEVLCKEHECNIDEVKNVYFKNFIPFMNSLGLVTSNGLPEVENLSKRYEEIYLKNKDLDARLFLDHDKTLQTDSIDSFETQRTPRKSNLDEEVNVIPPHTPVRTVMNTIQQLMMILNSASDQPSENLISYFNNCTVNPKESILKRVKDIGYIFKEKFAKAVGQGCVEIGSQRYKLGVRLYYRVMESMLKSEEERLSIQNFSKLLNDNIFHMSLLACALEVVMATYSRSTSQNLDSGTDLSFPWILNVLNLKAFDFYKVIESFIKAEGNLTREMIKHLERCEHRIMESLAWLSDSPLFDLIKQSKDREGPTDHLESACPLNLPLQNNHTAADMYLSPVRSPKKKGSTTRVNSTANAETQATSAFQTQKPLKSTSLSLFYKKVYRLAYLRLNTLCERLLSEHPELEHIIWTLFQHTLQNEYELMRDRHLDQIMMCSMYGICKVKNIDLKFKIIVTAYKDLPHAVQETFKRVLIKEEEYDSIIVFYNSVFMQRLKTNILQYASTRPPTLSPIPHIPRSPYKFPSSPLRIPGGNIYISPLKSPYKISEGLPTPTKMTPRSRILVSIGESFGTSEKFQKINQMVCNSDRVLKRSAEGSNPPKPLKKLRFDIEGSDEADGSKHLPGESKFQQKLAEMTSTRTRMQKQKMNDSMDTSNKEEK
- reported NRMT1 substrate, in words [4]: reported NRMT1 substrates

B3: regulator of chromosome condensation 1 (RCC1): reported NRMT1 substrate protein (protein, UniProt P18754 2-421, looked up)
Regulator of chromosome …: SPKRIAKRRSPPADAIPKSKKVKVSHRSHSTEPGLVLTLGQGDVGQLGLGENVMERKKPALVSIPEDVVQAEAGGMHTVCLSKSGQVYSFGCNDEGALGRDTSVEGSEMVPGKVELQEKVVQVSAGDSHTAALTDDGRVFLWGSFRDNNGVIGLLEPMKKSMVPVQVQLDVPVVKVASGNDHLVMLTADGDLYTLGCGEQGQLGRVPELFANRGGRQGLERLLVPKCVMLKSRGSRGHVRFQDAFCGAYFTFAISHEGHVYGFGLSNYHQLGTPGTESCFIPQNLTSFKNSTKSWVGFSGGQHHTVCMDSEGKAYSLGRAEYGRLGLGEGAEEKSIPTLISRLPAVSSVACGASVGYAVTKDGRVFAWGMGTNYQLGTGQDEDAWSPVEMMGKQLENRVVLSVSSGGQHTVLLVKDKEQS
- reported NRMT1 substrate, in words [4]: reported NRMT1 substrates

B4: kelch-like protein 31: reported NRMT1 substrate protein (protein, UniProt Q9H511 2-634, looked up)
Kelch-like protein 31: APKKKIVKKNKGDINEMTIIVEDSPLNKLNALNGLLEGGNGLSCISSELTDASYGPNLLEGLSKMRQENFLCDLVIGTKTKSFDVHKSVMASCSEYFYNILKKDPSIQRVDLNDISPLGLATVIAYAYTGKLTLSLYTIGSIISAAVYLQIHTLVKMCSDFLIREMSVENCMYVVNIAETYSLKNAKAAAQKFIRDNFLEFAESDQFMKLTFEQINELLIDDDLQLPSEIVAFQIAMKWLEFDQKRVKYAADLLSNIRFGTISAQDLVNYVQSVPRMMQDADCHRLLVDAMNYHLLPYHQNTLQSRRTRIRGGCRVLVTVGGRPGLTEKSLSRDILYRDPENGWSKLTEMPAKSFNQCVAVMDGFLYVAGGEDQNDARNQAKHAVSNFCRYDPRFNTWIHLASMNQKRTHFSLSVFNGLVYAAGGRNAEGSLASLECYVPSTNQWQPKTPLEVARCCHASAVADGRVLVTGGYIANAYSRSVCAYDPASDSWQELPNLSTPRGWHCAVTLSDRVYVMGGSQLGPRGERVDVLTVECYSPATGQWSYAAPLQVGVSTAGVSALHGRAYLVGGWNEGEKKYKKCIQCFSPELNEWTEDDELPEATVGVSCCTLSMPNNVTRESRASSVSSVPVSI
- reported NRMT1 substrate, in words [4]: reported NRMT1 substrates

B5: CENP-B: reported NRMT1 substrate protein (protein, UniProt P07199 2-599, looked up)
Major centromere autoantigen B: GPKRRQLTFREKSRIIQEVEENPDLRKGEIARRFNIPPSTLSTILKNKRAILASERKYGVASTCRKTNKLSPYDKLEGLLIAWFQQIRAAGLPVKGIILKEKALRIAEELGMDDFTASNGWLDRFRRRHGVVSCSGVARARARNAAPRTPAAPASPAAVPSEGSGGSTTGWRAREEQPPSVAEGYASQDVFSATETSLWYDFLPDQAAGLCGGDGRPRQATQRLSVLLCANADGSEKLPPLVAGKSAKPRAGQAGLPCDYTANSKGGVTTQALAKYLKALDTRMAAESRRVLLLAGRLAAQSLDTSGLRHVQLAFFPPGTVHPLERGVVQQVKGHYRQAMLLKAMAALEGQDPSGLQLGLTEALHFVAAAWQAVEPSDIAACFREAGFGGGPNATITTSLKSEGEEEEEEEEEEEEEEGEGEEEEEEGEEEEEEGGEGEELGEEEEVEEEGDVDSDEEEEEDEESSSEGLEAEDWAQGVVEAGGSFGAYGAQEEAQCPTLHFLEGGEDSDSDSEEEDDEEEDDEDEDDDDDEEDGDEVPVPSFGEAMAYFAMVKRYLTSFPIDDRVQSHILHLEHDLVHVTRKNHARQAGVRGLGHQS
- reported NRMT1 substrate, in words [4]: reported NRMT1 substrates
